The subject of assay [1] is JIMT-1 cells. To be noted: JIMT-1, 2D cultures, normoxia, FBS-supplemented medium; cited from earlier work.
In assay [2] the test system is human dermal fibroblasts (HDFs). As to the kind of experiment: MTT dose response assay, HDFs in 2D and 3D PCL 96-well plates. To be noted: HDF, 72 h, mean of three experiments ± SEM. Format: cell-based. The gist of the method: (§1)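 Accutase-detached cells seeded at 7000 (2D) or 21,000 (3D; O2-plasma-treated, ethanol-sterilized PCL fibre-mesh wells) per 180 μL. After 24 h normoxic attachment, compound added, then 72 h at 18 % O2/5 % CO2 or 1 % O2. MTT (20 μL of 5 mg/mL) 2 h; formazan dissolved in DMSO (2D 15 min, 3D 2 h shaking); absorbance background-subtracted. IC50 = 50 % MTT reduction; ≥3 experiments, 3–6 wells/concentration.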
Background: Formazan colour is commonly taken as a measure of viable cells.

Assay [3] deals with JIMT-1 breast cancer cells. The experiment in a line: MTT dose response assay, JIMT-1 cells in 2D and 3D PCL 96-well plates. Type of assay: cell-based, human. The following applies: JIMT-1, 2D culture, hypoxia (1 % O2), 72 h, mean of three experiments ± SEM. The gist of the method:
as §1

We go through one substance from article PMC8024882 (Toxicology Reports, 2021).

The term IC50 denotes the midpoint of a concentration-inhibition curve. With “salinomycin analogue 20-ethyl carbonate-Na [SAEC]”, the IC50 is 90 ± 0.02 nM in assay [1]; 239 ± 6.2 nM in assay [2] (2D culture, hypoxia (1 % O2)); 97.7 ± 11.8 nM in assay [2] (2D culture, normoxia (18 % O2)); 316 ± 35.1 nM in assay [2] (3D culture, hypoxia (1 % O2)); 150 ± 34.4 nM in assay [2] (3D culture, normoxia (18 % O2)); 80.4 ± 13.3 nM in assay [3].
